Assay results taken from ChEMBL document CHEMBL1649155, “Antimicrobial activity of curcumin against Helicobacter pylori isolates from India and during infections in mice” (2009).
Values after ≈ are worked out from the molar mass of the structure shown. Active and inactive are the calls of the source. The rule behind the calls is not given here.

Columns and labels:
Helicobacter pylori [1] = assay: Antimicrobial activity against Helicobacter pylori PG233 by agar dilution method; assay type: functional
Outline: (§1)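 Agar dilution on BHI agar with 5% horse serum. Isolates were grown 3 days under microaerophilic conditions and restreaked for 24 h. Cells were suspended in PBS to OD600 0.1, and 10 μl was spotted onto agar with curcumin at final 50–5 μg/ml (DMSO stock). Plain and DMSO-containing agar served as growth controls. Plates ran 5 days at 37°C microaerophilic. MIC is the lowest concentration with no visible growth.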

Helicobacter pylori [2] = assay: Antimicrobial activity against Helicobacter pylori L1675 by agar dilution method; assay type: functional; outline: as §1
Helicobacter pylori [3] = assay: Antimicrobial activity against Helicobacter pylori SS1 infected in C57BL/6 mouse assessed as restoration of epithelial layer of gastric tissue at 25 mg/kg, po administered 2 weeks post infection for 7 days measured after 1 week; assay type: functional, organism-based; set-up: dose 25 mg/kg; details: Stomach
Outline: (§2)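 C57BL/6 mice were inoculated intragastrically with SS1, with PBS controls. Two weeks after the final inoculation, curcumin 25 mg/kg was fed orally for 7 consecutive days before sacrifice. Body and pyloric stomach tissue was formalin-fixed and paraffin-embedded, and 5 μm sections were stained with hematoxylin and eosin and examined at ×10 and ×20.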

Helicobacter pylori [4] = assay: Antimicrobial activity against Helicobacter pylori ATCC 43504 by agar dilution method; assay type: functional; outline: as §1
Helicobacter pylori [5] = assay: Antimicrobial activity against Helicobacter pylori SS1 infected in C57BL/6 mouse assessed as inhibition of inflammatory cell infiltration at 25 mg/kg, po administered 2 weeks post infection for 7 days measured after 1 week; assay type: functional, organism-based; set-up: dose 25 mg/kg; outline: as §2
Helicobacter pylori [6] = assay: Antimicrobial activity against Helicobacter pylori SS1 infected in C57BL/6 mouse assessed as inhibition of disruption in submucosal and muscularis mucosal layer of gastric tissue at 25 mg/kg, po administered 2 weeks post infection for 7 days measured after 1 week; assay type: functional, organism-based; set-up: dose 25 mg/kg; details: Stomach; outline: as §2
Helicobacter pylori [7] = assay: Antimicrobial activity against Helicobacter pylori AM1 infected in C57BL/6 mouse assessed as decreased bacterial gene vacA expression at 25 mg/kg, po administered 2 weeks post infection for 7 days measured after 1 week by PCR; assay type: functional, organism-based; set-up: dose 25 mg/kg
[8] = Antimicrobial activity against Helicobacter pylori 26695 by agar dilution method; assay type: functional
Helicobacter pylori [9] = assay: Antimicrobial activity against Helicobacter pylori PG156 by agar dilution method; assay type: functional; outline: as §1
Helicobacter pylori [10] = assay: Antimicrobial activity against Helicobacter pylori SS1 infected in C57BL/6 mouse assessed as decreased bacterial gene vacA expression at 25 mg/kg, po administered 2 weeks post infection for 7 days measured after 1 week by PCR; assay type: functional, organism-based; set-up: dose 25 mg/kg
Helicobacter pylori [11] = assay: Antimicrobial activity against Helicobacter pylori SS1 infected in C57BL/6 mouse assessed as decrease in glandular atrophy at 25 mg/kg, po administered 2 weeks post infection for 7 days measured after 1 week; assay type: functional, organism-based; set-up: dose 25 mg/kg; outline: as §2
Helicobacter pylori [12] = assay: Antimicrobial activity against Helicobacter pylori clinical isolate by agar dilution method; assay type: functional; outline: as §1
Helicobacter pylori [13] = assay: Antimicrobial activity against Helicobacter pylori PG139 by agar dilution method; assay type: functional; outline: as §1

| MIC (Helicobacter pylori [1]) | MIC (Helicobacter pylori [2]) | MIC (Helicobacter pylori [4]) | MIC [8] | MIC (Helicobacter pylori [9]) | MIC (Helicobacter pylori [12]) | MIC (Helicobacter pylori [13]) | Structure (SMILES) | Activity (Helicobacter pylori [3]) | Activity (Helicobacter pylori [5]) | Activity (Helicobacter pylori [6]) | Activity (Helicobacter pylori [7]) | Activity (Helicobacter pylori [10]) | Activity (Helicobacter pylori [11]) |
| --- | --- | --- | --- | --- | --- | --- | --- | --- | --- | --- | --- | --- | --- |
| 5 mg/L (≈ 13.6 µM) | 50 mg/L (≈ 136 µM) | 15 mg/L (≈ 40.7 µM) | 20 mg/L (≈ 54.3 µM) | 30 mg/L (≈ 81.4 µM) | 5 mg/L (≈ 13.6 µM) | 5 mg/L (≈ 13.6 µM) | COc1cc(/C=C/C(=O)CC(=O)/C=C/c2ccc(O)c(OC)c2)ccc1O [CURCUMIN] | Active | Active | Active | Active | Active | Active |
|  |  | 0.02 mg/L (≈ 0.0267 µM) |  |  | 0.02 mg/L (≈ 0.0267 µM) |  | CC[C@H]1OC(=O)[C@H](C)[C@@H](O[C@H]2C[C@@](C)(OC)[C@@H](O)[C@H](C)O2)[C@H](C)[C@@H](O[C@@H]2O[C@H](C)C[C@H](N(C)C)[C@H]2O)[C@](C)(OC)C[C@@H](C)C(=O)[C@H](C)[C@@H](O)[C@]1(C)O [CLARITHROMYCIN] |  |  |  |  |  |  |
|  |  | 0.03 mg/L (≈ 0.0821 µM) |  |  | 0.03 mg/L (≈ 0.0821 µM) |  | CC1(C)S[C@@H]2[C@H](NC(=O)[C@H](N)c3ccc(O)cc3)C(=O)N2[C@H]1C(=O)O [AMOXICILLIN] |  |  |  |  |  |  |
